Only some compounds are listed: those with a hit (about 9.6% of all), similar ones and a draw of the others.
TNAP inh noacc: TNAP (human) inhibition, acceptor-free conditions | P05186 | purified TNAP, CDP-star luminescence, 30 min | inhibition, % at 20 µM | hit rate 0.26% among 200,000;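 active = tissue-nonspecific alkaline phosphatase inhibition above about 50% at 20 µM in the single-dose screen, limit read from the data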
Target sequence (P05186 whole entry, looked up): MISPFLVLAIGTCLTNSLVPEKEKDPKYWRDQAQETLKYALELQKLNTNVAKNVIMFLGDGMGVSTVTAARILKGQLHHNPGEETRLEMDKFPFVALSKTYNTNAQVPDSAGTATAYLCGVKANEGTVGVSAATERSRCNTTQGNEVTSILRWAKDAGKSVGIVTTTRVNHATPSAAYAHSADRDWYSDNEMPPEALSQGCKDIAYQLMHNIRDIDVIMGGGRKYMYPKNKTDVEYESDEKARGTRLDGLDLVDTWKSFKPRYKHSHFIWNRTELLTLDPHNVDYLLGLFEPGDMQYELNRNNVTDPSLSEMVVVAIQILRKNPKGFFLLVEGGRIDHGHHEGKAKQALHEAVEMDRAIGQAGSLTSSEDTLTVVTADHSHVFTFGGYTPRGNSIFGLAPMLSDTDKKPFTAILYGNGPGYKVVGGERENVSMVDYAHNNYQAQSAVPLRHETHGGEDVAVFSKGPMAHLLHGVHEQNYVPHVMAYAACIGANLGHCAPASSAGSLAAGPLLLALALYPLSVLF
TNAP act hi DEA: increases human TNAP activity under high phosphate acceptor concentration | P05186 | purified TNAP, CDP-star luminescence, 1 M DEA, 30 min; stronger effect = higher value; 0 = EDTA background, 1 = DMSO-only activity | activation factor at 20 µM | 200,000 tested, under 10 active;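 active = activation factor at least 2 at 20 µM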
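system = human TNAP | amount = enzyme diluted 1/800 final | reagent = 100 µM CDP-star substrate | signal = luminescent substrate turnover signal | dosing = one dose, 20 µM | benchmarks = EDTA negative control, DMSO positive control | measure = activation factor | timing = 30 min reaction, room temperature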
bCat KO growth: beta-catenin-lacking colon tumor cell growth suppression | HCT116 beta-catenin knockout viability, CellTiter-Glo, 60 h; stronger effect = lower value | viability, % at 10 µM | hit rate 1.5% among 140,000;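 active = viability at or under a set limit, the compound median less 4 SD, cut at about 6% in these data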
L major viab: reduces viability of Leishmania major promastigotes; resazurin fluorescence viability; inhibition, % at 10 µM; hit rate 9% among 200,000; AID 1063; in the data active = inhibition above about 50%;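 note: promastigotes grown with compound for 44 hours at 28 °C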
TNAP inh hi DEA: blocks human TNAP under high phosphate acceptor concentration; P05186; purified TNAP, CDP-star luminescence, 1 M DEA; inhibition, % at 20 µM; hit rate 0.03% among 200,000;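 active = over 50% inhibition of tissue-nonspecific alkaline phosphatase at 20 µM in the single-dose screen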
HCT116 PTEN-null: suppresses growth of cells with PTEN deletion; viability, % at 10 µM; hit rate 1.2% among 140,000; HCT116 PTEN-null viability, CellTiter-Glo, 60 h; stronger effect = lower value;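 active = viability at or below a set limit, 4 SD under the median of all tested compounds, cut at about 3.7% in these data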;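 note: PTEN knockout HCT116 line with beta catenin targeted HCT116 as companion control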
Hits are given with their value; n = inactive; x = no result shown.

SMILES	TNAP inh noacc	TNAP act hi DEA	bCat KO growth	L major viab	TNAP inh hi DEA	HCT116 PTEN-null
O=C(CCN1CCCCC1)N/N=C/c1ccc(Br)cc1	n	n	n	83	n	n
Cc1cc(OCCCn2ccnc2)cc(C)c1Cl	n	n	n	89	n	n
Cc1cccc(C)c1NC(=O)NC1(C(=O)NCCN2CCOCC2)CCCCC1	n	n	x	n	n	x
c1ccc(-c2nc(-c3cccnc3)n[nH]2)cc1	n	n	n	n	n	n
Fc1ccc(NC(=S)N2CCN(c3ncccn3)CC2)cc1	n	n	x	n	n	x
N#Cc1nc(Cc2cccc3ccccc23)oc1NCCCn1ccnc1	n	n	n	59	n	n
CCC(=O)Nc1nnc(-c2ccco2)o1	n	n	n	n	n	n
O=C(O)C1=C[C@H](c2csc3ccccc23)C[C@H](OCc2ccc(CO)cc2)O1	n	n	x	n	n	x
CNC(=S)NNC(=O)c1ccc(=O)n(Cc2cccc(C(F)(F)F)c2)c1	n	n	x	n	n	x
Cn1c(=O)c2c(SCCN3CCOCC3)nc(C3CCCC3)nc2n(C)c1=O	n	n	x	n	n	x
Cc1cc(C)nc(Sc2ncnc(N)c2[N+](=O)[O-])n1	n	n	x	58	n	x
O=C(Nc1cccc2ncccc12)C(c1ccccc1)c1ccccc1	n	n	x	n	n	x
CC(=O)c1c(N2CCCCC2)nc(=S)n(Cc2ccccc2)c1C	n	n	n	n	n	n
Cc1nc([N+](=O)[O-])c(N2CCN(Cc3ccccc3)CC2)n1Cc1ccccc1	n	n	n	n	n	n
O=C(Nc1ccc(Cl)cc1)N(Cc1nc2ccccc2c(=O)[nH]1)Cc1cccs1	n	n	n	84.7	n	n
CCc1nc(SCC(=O)N2CCN(c3ccccc3)CC2)c2c(=O)n(C)c(=O)n(C)c2n1	n	n	x	n	n	x
CCOCCCNC(=O)CN1C(=O)/C(=C/c2ccccc2)Sc2ccccc21	n	n	n	n	n	n
COc1ccc(Br)cc1C(=O)Nc1ccc(Cc2ccncc2)cc1	n	n	n	81	n	n
CC(=O)c1ccc(OCC(O)CN2C(C)CCCC2C)cc1 (stereo unspecified)	n	n	n	72	n	n
COc1ccc(C2CC(c3ccc4ccccc4c3)=NN2C(=O)CNC2CCCCC2)cc1 (stereo unspecified)	n	n	x	100	n	x
O=Cc1ccccc1Oc1ccccc1	n	n	n	n	n	n
COc1cc(C(c2c(C)[nH][nH]c2=O)c2c(C)[nH][nH]c2=O)ccc1OC(C)C	82	n	n	n	87	n
O=C(Oc1cccc2cccnc12)c1ccc(N2C(=O)C3C4CCC(C4)C3C2=O)cc1 (stereo unspecified)	n	n	n	99	n	n
COc1ccc(OC)c(C2=NOC(C(=O)NCc3ccco3)C2)c1 (stereo unspecified)	n	n	n	n	n	n
O=C(CNC(=S)N(CCCN1CCOCC1)Cc1cccs1)N1CCCCCC1	n	n	x	n	n	x
SMILES	TNAP inh noacc	TNAP act hi DEA	bCat KO growth	L major viab	TNAP inh hi DEA	HCT116 PTEN-null
COc1ccc(C)cc1N(CC(=O)Nc1ccc2c(c1)OCCO2)S(C)(=O)=O	n	n	x	n	n	x
COc1ccc(C[C@@H]2CN3C(=NC[C@@H]3C)N2CCNC(=O)c2ccc(C)c(Br)c2)cc1	n	n	x	n	n	x
Cc1ccc(-c2csc(NC(=O)CSc3nc4ccccc4c(=O)n3CCCN(C)C)n2)cc1	n	n	x	100	n	x
Cc1ccc(/C=C/C(=O)N2CCN(c3cccc(C(F)(F)F)c3)CC2)cc1	n	n	n	n	n	n
Cc1ccc(NC(=S)NC2CC3CCCC(C2)N3Cc2cccs2)cc1 (stereo unspecified)	n	n	n	92	n	n
COc1cc(/C=N/NC(=O)COc2c(C)cc([N+](=O)[O-])cc2C)ccc1OC(=O)c1ccccc1	n	n	n	99	n	n
Oc1c(CN2CCc3ccccc3C2)cc(Cl)c2cccnc12	n	n	2.9	100.4	n	3.0
CC1CC(NC(=O)C2(C)CC2(Cl)Cl)CC(C)(C)C1 (stereo unspecified)	n	n	n	54.5	n	n
Cc1cccc(-n2cc(CN(C)Cc3nccn3C)c(-c3cccc(F)c3)n2)c1	n	n	x	n	n	x
CC1C/C(=N\NC(=S)NCc2ccccc2)CC(C)(C)C1 (stereo unspecified)	n	n	n	99.2	n	n
CC(C)C(c1nnnn1CC1CCCO1)N1CCN(Cc2ccc3c(c2)OCO3)CC1 (stereo unspecified)	n	n	n	83	n	n
Cc1nn(CCO)c2nc(-c3cccs3)cc(C(F)(F)F)c12	n	n	n	n	n	n
O=[N+]([O-])c1ccc(C2CCCC/C2=N/OCc2ccccc2F)c([N+](=O)[O-])c1 (stereo unspecified)	n	n	n	n	n	n
Cc1[nH]c2ccc(F)cc2c1CCN(Cc1cccnc1)C(=S)Nc1cccc(F)c1	n	n	x	100	n	x
O=C(CSc1ccccc1)NCCCN1CCOCC1	n	n	n	77	n	n
CCOC(=O)c1ccc(NC(=O)CSc2nc3ncccc3[nH]2)cc1	n	n	n	62.5	n	n
CCCOc1ccc(/C=N/Nc2ccccc2[N+](=O)[O-])c(OCCC)c1	n	n	n	n	n	n
CCOC(=O)N1CCN(C(=O)CCCCn2c(=S)[nH]c3ccsc3c2=O)CC1	n	n	x	n	n	x
Cn1cc(Cl)c(C(=O)OCC(=O)Nc2nc(-c3ccc(Br)cc3)cs2)n1	n	n	n	100	n	n
Cc1cc(N2CCCC2)nc(-c2ccccc2O)n1	n	n	n	n	n	n
Fc1ccccc1Nc1nc(-c2ccncc2)nc2ccccc12	n	n	n	96	n	n
CCc1ccc(C2C(C#N)=C(N)C(C#N)(C#N)C3=CCC(C(C)(C)C)CC32)cc1 (stereo unspecified)	n	n	n	96.0	n	n
CCN(Cc1ccncc1)Cc1nc(CC2CC2)no1	n	n	x	n	n	x
N#C/C(=C\c1ccc(Cl)cc1)c1nc2ncccc2[nH]1	n	n	n	79	n	n
COc1ccc(-n2cc(C#N)c(=O)n(Cc3ccc(F)cc3)c2=O)cc1	n	n	x	n	n	x

Source: PubChem BioAssay
